A selection: hits, their analogues and other compounds. The true share with any hit is near 4.6%.
OX1R antag-1: antagonists of human orexin 1 receptor; inhibition, % at 5 µM; CHO/OX1R cells, Fluo-8 calcium fluorescence, orexin A; actives 0.43% (n = 330,000); O43613;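 active = inhibition above its plate's threshold, mean inhibition of all tested compounds on the plate plus 3 SD, cut at about 37% in these data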
Target sequence (O43613 whole entry, looked up): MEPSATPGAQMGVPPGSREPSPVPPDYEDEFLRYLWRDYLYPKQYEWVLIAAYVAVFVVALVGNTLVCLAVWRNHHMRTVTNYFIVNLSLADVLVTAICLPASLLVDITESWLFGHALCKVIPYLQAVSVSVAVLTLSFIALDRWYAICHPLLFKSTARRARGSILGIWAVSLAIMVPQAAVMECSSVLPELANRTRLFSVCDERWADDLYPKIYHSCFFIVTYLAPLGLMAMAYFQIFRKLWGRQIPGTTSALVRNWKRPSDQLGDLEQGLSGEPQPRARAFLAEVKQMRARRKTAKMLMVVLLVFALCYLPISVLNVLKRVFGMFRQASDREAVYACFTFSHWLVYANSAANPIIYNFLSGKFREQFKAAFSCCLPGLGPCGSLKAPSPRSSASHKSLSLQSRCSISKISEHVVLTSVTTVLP
GPR7 antag: antagonists of human GPR7 (neuropeptides B/W receptor 1); P48145; GPR7-expressing cells, fluorescence antagonist assay; inhibition, % at 4.4 µM; actives 1.1% (n = 290,000); AID 1861; in the data active = inhibition above about 16%, passing the limit was not always enough;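 also: cells stimulated with the agonist NPW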
OX1R antag-2: OX1R (human) antagonism; O43613; actives 1.8% (n = 330,000); inhibition, % at 6.6 µM; OX1R-expressing cells, FRET antagonist read-out; in the data active = inhibition mostly above about 38%, no sharp cut-off; inactive = mostly below about 40%
CHO parental Ca: counter-screen for OX1R antagonists: effect in parental CHO cells; parental CHO-K1, ATP-induced calcium, Fluo-8 fluorescence; AID 463079; actives 0.63% (n = 330,000); inhibition, % at 5.6 µM;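 active = inhibition above that plate's mean sample inhibition plus 3 SD, cut at about 26% in these data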
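Material: Parental CHO cells | Reagent: ATP | Compound dosing: Single nominal dose of 5.6 µM per compound | Detection: Intracellular calcium via Fluo-8 no-wash fluorescent dye | Read-out: % inhibition of ATP-induced calcium mobilization | Benchmarks: Low control ATP plus DMSO, high control DMSO only | Replicates: Singlicate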
TAAR1 antagonist: human TAAR1 antagonism; CHO RD-HGA16 TAAR1, Fluo-8 calcium fluorescence, antagonist; inhibition, % at 3 µM; actives 1.5% (n = 360,000);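 active = inhibition above a per-plate cutoff, the mean inhibition of test compounds on that plate plus 3 SD, cut at about 49% in these data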
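Test system: RD-HGA16 CHO cells with stable hTAAR1 and Gα16 / Probe or stimulus: EC80 β-phenethylamine stimulus / Times: seeding 17-24 h prior, 75-min 37 °C, 30-min RT dye loading / Detection: Fluo-8 calcium-sensitive fluorescence / Read-out basis: % inhibition scaled between DMSO and EC80 PEA controls / Repeats: singlicate, one well per test compound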
TAAR1 ag: human TAAR1 agonism; Q96RJ0; AID 624467; activation, % at 3 µM; CHO RD-HGA16 TAAR1, Fluo-8 calcium fluorescence; vehicle wells 0%, saturating PEA agonist 100%; actives 0.99% (n = 360,000);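 active = activation above the mean activation of all test compounds in the run plus 3 SD, cut at about 38% in these data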
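Repeats: no replicates (n 1) | Material: CHO-derived RD-HGA16 cells with stable Gα16 and human TAAR1 | Technique: Kinetic Fluo-8 calcium fluorescence | Schedule: 17-24 h seeding, 75 min 37 °C dye, 30 min RT | Evaluation: % activation from peak over basal fluorescence ratio, DMSO-to-PEA scaled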
Numbers stand for hits; 0 = inactive; - = not tested or not shown.

SMILES	OX1R antag-1	GPR7 antag	OX1R antag-2	CHO parental Ca	TAAR1 antagonist	TAAR1 ag
Cc1ccc(C(=O)Nc2ccc(Cc3ccncc3)cc2)cc1[N+](=O)[O-]	0	0	0	0	60	0
Cc1cc(Cl)ccc1NC(=O)CN1CCC(C(O)(c2ccccc2)c2ccccc2)CC1	0	0	0	0	0	56
CCc1ccc(CN2CCCC(CNC(=O)c3cccc(OC)c3OC)C2)cc1 (configuration not stated)	0	0	0	0	0	0
CCn1c(SCc2nc(-c3ccc(OC)c(OC)c3)no2)nnc1-c1cccs1	0	0	45.2	0	0	0
O=C(CSc1nc2ccc(Cl)cc2[nH]1)NC1CCCc2ccccc21 (configuration not stated)	0	0	73	0	0	0
O=C(OCc1cn([C@@H]2C[C@H](c3ccc(Cl)cc3)N(C(=O)c3cccs3)C[C@H]2O)nn1)c1ccccc1	-	-	-	-	0	0
CC(C)NC(=O)C1C(c2ccccc2)=Nc2ccccc2N1C(=O)c1cc(Cl)cc(Cl)c1 (configuration not stated)	-	-	-	-	0	0
C[C@H](O)[C@@H]1C(=O)N2CCc3c([nH]c4c(-c5ccccc5)cccc34)[C@@H]2C[C@@H]1N(C)CC1CCCCC1	-	-	-	-	0	0
COc1ccc(C(=O)NNC(=S)NC(=O)c2ccc(F)cc2)cc1Br	47.8	-	0	0	0	51.3
C#CCOCCOCCOCCNc1nc(N2CCN(C(=O)CCCCCCCCCCNC(=O)[C@H]([C@@H](C)CC)n3cc(CCCCCN)nn3)CC2)nc(N2CCN(C(=O)CCCCCCCCCCNC(=O)[C@@H]([C@H](C)CC)n3cc(CCCCCN)nn3)CC2)n1	0	-	0	78.6	-	-
CCCCN1CC[C@H]2C=CC[C@@H](C(=O)Nc3ccc(Cl)c(C(F)(F)F)c3)[C@H]2C1=O	0	-	0	0	0	0
Cc1cc(C(C)(C)C)oc1C(=O)N(CC(=O)NC1CCCC1)c1ccc(F)cc1	0	0	54.5	0	0	0
Cc1cc(=O)[nH]c(SCC(=O)Nc2ccc(F)cc2)c1C#N	0	0	0	0	0	0
CCC1Sc2ccccc2N(CC(=O)NCc2ccc3c(c2)OCO3)C1=O (configuration not stated)	0	0	0	0	50.0	0
C[n+]1c(-c2ccc(C=NNC(=O)c3ccc(C(=O)NN=Cc4ccc(-c5cn6ccccc6[n+]5C)cc4)cc3)cc2)cn2ccccc21	-	-	-	-	0	0
Cc1cccc(Nc2ncnc3nc[nH]c23)c1	0	19	0	0	0	0
Cc1cccc(/C=C/c2nc3ccccc3c(=O)[nH]2)c1	0	0	69	0	0	0
O=C(C[C@H]1C/C=C\CC[C@H](Cc2ccc(F)cc2)C(=O)O[C@H](c2ccccc2)CNC1=O)N[C@H](CO)Cc1ccccc1	0	-	0	0	55.0	0
CC1(c2ccccc2)NC(=O)N(CC(=O)NCCN2C(=O)S/C(=C\c3cccnc3)C2=O)C1=O (configuration not stated)	-	-	-	-	0	0
OC(c1ccccc1)C1(c2ccccc2)CCN(Cc2ccccc2)CC1 (configuration not stated)	-	-	-	-	0	0
COc1ccc(CNC(=O)Cn2cnc3c(NCc4ccccc4)ncnc32)cc1	0	-	0	0	0	0
COc1cc(C(=O)NC(=S)NNC(=O)c2ccc3c(c2)OCO3)cc(OC)c1OC	0	0	0	0	0	52
CCOc1[nH]n(-c2ccc(Cl)cc2)c(=O)c1C=Nc1ccc(C)cc1	-	0	-	-	-	-
COc1ccc(Br)cc1C(=O)Nc1cccc(NC(=O)c2ccco2)c1	0	0	44	0	0	0
Fc1ccc(C(c2nnnn2Cc2ccccc2)N2CCSCC2)cc1 (configuration not stated)	0	0	0	0	0	0
SMILES	OX1R antag-1	GPR7 antag	OX1R antag-2	CHO parental Ca	TAAR1 antagonist	TAAR1 ag
C[C@@H]1CN([C@@H](C)CO)C(=O)CCCn2cc(nn2)CO[C@H]1CN(C)C(=O)Nc1cccc(Oc2ccccn2)c1	-	-	-	-	0	0
COc1ccc(NC(=O)/C=C/c2ccc(S(=O)(=O)N3CCOCC3)cc2)cc1	0	-	0	0	0	0
Clc1cccc(CNc2ccn3nc(-c4ccccc4Cl)cc3n2)c1	-	-	-	-	0	0
COc1ccc(CNc2ncnc3c2[nH]c2ccccc23)cc1	0	0	52	0	0	0
COc1ccccc1NC(=O)COC(=O)c1oc2ccccc2c1C	0	0	51	0	0	0
COc1cc(/C=C/C(=O)OCC(=O)N2CCCc3ccccc32)ccc1O	0	-	0	0	0	0
COC(=O)c1cc2c(c3c4cc(C)ccc4n(S(=O)(=O)c4cccc(C)c4)c13)C(=O)N(Cc1ccc(C(F)(F)F)cc1)C2	-	-	-	-	0	0
CC(C)C[C@H]1CN([C@@H](Cc2ccccc2)CN2CCC[C@H]2CN2C(=O)C(=O)NC[C@@H]2Cc2ccc(O)cc2)C(=O)C(=O)N1CCc1ccccc1	-	-	-	-	0	0
CN(C)c1ncnc2c1ncn2[C@H]1CN(Cc2ccc(-c3ccccc3)cc2)C[C@@H](CO)O1	-	-	-	-	0	0
CCOC(=O)c1ccc(N2CCN(c3ccccc3F)CC2)c(NC(=O)Nc2ccccc2)c1	0	0	0	39	0	0
COc1ccccc1N1CCN(CC(=O)Nc2ccccc2C(=O)NCCc2ccccc2)CC1	0	-	0	0	55	0
Cc1ccc(C)c(OCCC(=O)OCC(=O)NCc2ccccc2)c1	0	-	0	0	0	0
Cc1ccc(C(=O)N(CC(=O)NC2CCCC2)c2ccccc2C)s1	0	0	0	0	0	0
O=C1c2ccccc2C(=O)c2c1cccc2N(CCO)CCO	0	0	58.9	0	0	0
Oc1ccc(-c2nc3ccccn3c2NCc2ccco2)cc1	0	0	0	0	52	0
Cc1ccc(NC(=O)Cn2nc(C)c3ccccc3c2=O)cc1F	0	19	0	0	0	0
Cc1c(C2(O)CCCCC2)[nH]c2cc(C(F)(F)F)ccc12	91	-	71	65	0	0
COc1ccc(S(=O)(=O)n2nc(-c3ccc(Cl)cc3)cc2N)cc1OC	0	18	0	0	0	0
Cc1cccc(N2CCN(C(=O)c3cc(S(=O)(=O)N(C)C)ccc3N3CCCC3)CC2)c1C	0	0	0	0	0	0
O=C(COC(=O)c1ccccc1)Nc1ncc([N+](=O)[O-])s1	0	-	37	0	0	0
CC(C)(C)c1ccc(Cn2cnc(-c3ccc([N+](=O)[O-])cc3)c2)cc1	0	0	0	42.3	0	0
CCCn1c(SCC(=O)Nc2cccc(F)c2)nc(O)cc1=O	79	-	0	40	0	0
Cc1c(NC(=O)c2ccc3c(c2)OCO3)cccc1-c1nc2ccccc2o1	0	0	52	0	0	0
COc1cc2nc(Nc3ccc(C)c(C)c3)nc(N)c2cc1OC	0	0	0	0	0	0
O=C(Nc1nccs1)c1cc2c(s1)-c1ccccc1OC2	0	17	0	0	0	0
O=C(Nc1nccs1)c1ccc(-c2ccc(Cl)cc2)o1	0	0	49	0	0	0
Cc1onc(-c2c(Cl)cccc2Cl)c1/C(N)=N/OC(=O)C(C)(C)C	0	0	0	0	0	0
